Experimental findings from the EternaBench riboswitch data are described below.

For this data set, the system named is MS2 coat protein. In words: apparent Kd, MS2 coat protein; higher = weaker binding; RNA-MaP array; FMN 200 µM where present. The method, boiled down: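 The titrant was SNAP-549-labelled MS2 coat protein, run from 0.7 or 1.5 nM in doubling steps to 3 µM. It was applied to designs transcribed by stalled E. coli RNA polymerase on Illumina sequencing-chip clusters, without ligand first and then with constant ligand, in 100 mM Tris-HCl pH 7.5, 80 mM KCl, 4 mM MgCl2, BSA, DTT, yeast tRNA and Tween-20. The apparent Kd is the median of filtered per-cluster binding-curve fits, with green signal normalised to red-channel RNA signal and control-cluster median Fmax.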

Where [1] appears, read: designed as: ON switch for flavin mononucleotide, no ligand.
Setting [2] is: ligand present: flavin mononucleotide, designed as: ON switch for flavin mononucleotide.
Where [3] appears, read: designed as: OFF switch for flavin mononucleotide, no ligand.
Where [4] appears, read: ligand present: flavin mononucleotide, designed as: OFF switch for flavin mononucleotide.

As to “AUUUGCGAAUCAGGAUAUGGACCAGCACAUGAGGAUCACCCAUGUCUGCCGGCGAGCCGGCUAGGCCAGAAGGGAUGUGCUCAA”, the apparent Kd (usually the concentration giving half-maximal binding under the conditions of the assay) is 0.087 µM under setting [1] and 0.0182 µM under setting [2].
On the same counts, the results for “AUGGGUUAAGGAGGAUAUAGAGGGAGGAGUAGACAUGAGGAUCACCCAUGUAUUUAAUUAGUUUACUAGAAGGCUUGUGAUUGU” are 0.056 µM and 0.0757 µM.
“GCAGGAUAAGUGAGGAUAUACCUCUGGAUACAGAGGUAGAAGGCACAUGAGGAUCACCCAUGUCUAUCACCUGC”: the “apparent Kd” value was 0.016 µM under setting [3] and 0.0413 µM under setting [4].
Regarding “AAUCUGUCGGUAGGAUAUCAGUUUGGAGAGCCGACAUGAGGAUCACCCAUGUACAGAAUCAAGGGUGAGAAGGACCGGGUAGUU”, the “apparent Kd” value is, setting by setting: under setting [1], 0.0907 µM; under setting [2], 0.0786 µM.
On to “CCCAAACUUGGGCUUGGUGGUGCAUAGGAUAUGCUUGAACAUGAGGAUCACCCAUGUACAACUGUGCAGAAGGGUGCAGGGCAA”, for which the “apparent Kd” value by setting is: under setting [1], 0.0409 µM; under setting [2], 0.0186 µM.
For the sequence “CCUUGGAUUGAGGAUAUAUGAACCUUUACGGUUGUAGAAGGCAGGACAUGAGGAUCACCCAUGUGGUGGCGCUC”, the “apparent Kd” value by setting is: under setting [3], 1.28 µM; under setting [4], 1.01 µM.
As for “GUAGAGUAAGGAUAUCAAGAAUAGGAUAGAAUGGUUAGAAUUGAGAAGGUACAUGAGGAUCACCCAUGUAAUGU”, the “apparent Kd” value amounted to 0.0209 µM under setting [3] and 0.021 µM under setting [4].
For the sequence “AGCUACGUUUCGUAGCAGCUAGAAAAGGAUAUUCAAUUUUUCACAUGAGGAUCACCCAUGUAUGUGAAGAAGGCGCCUAGAAAG”, the “apparent Kd” value amounted to 0.0504 µM under setting [1] and 0.0359 µM under setting [2].
“GUUUCACAUGAGGAUCACCCAUGUGAGGAUAUGGACUUAUUGGCAAUAGUCGAUGGGUUCAGAAGGCGCGUGAU”: the “apparent Kd” value under setting [3] is 0.0679 µM and the “apparent Kd” value under setting [4] is 0.0712 µM.
Consider “CCUAAGGACACAGGAUAUAGCGUGGUGGCCGGACUCCAACAGCGAGCGGCGCUAGAAGGGUGACCACAUGAGGAUCACCCAUGU”, for which the “apparent Kd” value under setting [1] turned out to be 0.709 µM and the “apparent Kd” value under setting [2] was 0.37 µM.
Regarding “AACGAGGCAGGAUAUACAUGAGGAUCACCCAUGUGCUUGCAUGGCGUGGGAAGUCAACGUAGAAGGGCCAUGCC”, the “apparent Kd” value came out at 0.0757 µM under setting [3] and 0.0894 µM under setting [4].
On the same counts, the results for “AAGAAACAUGAGGAUCACCCAUGUGAGGAUAUGUAAAAUAAAAUAAAAUAAAUAAUAAACAGAAGGCACAAAGG” are 0.068 µM and 0.0765 µM.
On the same counts, the results for “UUAAAUCAUGUAGGAUAUGCAUGGCGAAGCUACGCAGAAGGACAUGAGGAUCACCCAUGUGCUAGCGACUGAGUACAGUUGCAA” are 0.0564 µM and 0.325 µM.
On to “GGAUAGUGAGGAUAUCGAUGUUAGGAGGAUGAGGUAGGAUGCGAGAAGGCACAUGAGGAUCACCCAUGUAUGGU”, for which the “apparent Kd” value reads like this: under setting [3], 0.0488 µM; under setting [4], 0.0388 µM.
For the sequence “AUCAGCUCGGCAGGAUAUACGUCACUGCGUCAGCAGUGUGGUAAGAUCACAUGAGGAUCACCCAUGUAGAAGGGACGAGCUGAU”, the “apparent Kd” value was 0.0114 µM under setting [3] and 0.0745 µM under setting [4].
On the same counts, the results for “AGAAUUGUAGGAUAUACAUGAGGAUCACCCAUGUGGGAGGUGGAGCAUACAAGACGAGGUAGAAGGACAACGAC” are 0.0923 µM and 0.0919 µM.
For the sequence “GGGUGGCGUAGAGGAUAUGUGUUACAUGAGGAUCACCCAUGUGCAUAUGAUGUUCGUGUGUGUGUAUAGAAGGCUACGUCGCUA”, the “apparent Kd” value by setting is: under setting [1], 0.0144 µM; under setting [2], 0.0177 µM.
For “UUUUUGUGAGGAUAUGGAAUAUCUUCUAUUUAUUAUUAAUUCCAGAAGGCACAUGAGGAUCACCCAUGUAUUUU”, the “apparent Kd” value by setting is: under setting [3], 0.0199 µM; under setting [4], 0.0252 µM.
On the same counts, the results for “CAGGUAGACUGAGGAUAUACAAAGACCUAGUUUAUCUAGGUCAACAUCACAUGAGGAUCACCCAUGUAGAAGGCAGUCUGCCUG” are 0.0154 µM and 0.0247 µM.
“GUAGCAUACCGAGGAUAUCUAUAUAAUAAACAAACAUGAGGAUCACCCAUGUGGCGAAAGCCAAGGGAGAAGGCGGAAUGCUAC”: the “apparent Kd” value was 0.0356 µM under setting [1] and 0.0221 µM under setting [2].
For the sequence “CGAUAUGAUAGAGGAUAUGUUUAACAUGAGGAUCACCCAUGUGACAUGGGAUUAAUAUAUAACUUACAGAAGGCUAUUCAAUCG”, the “apparent Kd” value worked out at 0.0344 µM under setting [3] and 0.0524 µM under setting [4].
For “GGUGGACAUGAGGAUCACCCAUGUGAGGAUAUCGGCUAUCUUGUCGCUGUCGGUUGCUCGAGAAGGCACAUUGU”, the “apparent Kd” value reads like this: under setting [3], 0.0788 µM; under setting [4], 0.128 µM.
“ACAGGAAACACAGGAUAUGAGCGAAAUAGAGACAUGAGGAUCACCCAUGUACCGUAGAGAACCGGUCAGAAGGGUGACUCCCGU”: the “apparent Kd” value was found to be 0.0254 µM under setting [1] and 0.0189 µM under setting [2].
With “GCCGAAAGUGUGAGGAUAUACCUAUGGAUACAUAGGUAGAAGGCACAUGAGGAUCACCCAUGUCCAAUAACGGC”, the “apparent Kd” value reads like this: under setting [3], 0.205 µM; under setting [4], 0.647 µM.
On the same counts, the results for “UUGGCACAUGAGGAUCACCCAUGUUAGGAUAUUGUGGUAGAAACAGCUGGGAAACGCACGAGAAGGGACACACG” are 0.0371 µM and 0.0555 µM.
For “AUCAUGUCAGGAUAUCUGAUAUGGAUCUUCGGAUCAAGUUCAGAGAAGGGACAUGAGGAUCACCCAUGUCGAAC”, the “apparent Kd” value under setting [3] came to 0.025 µM and the “apparent Kd” value under setting [4] was determined as 0.0424 µM.
“GUUGUGUAUGUAGGAUAUGCGAAGCAAAGCUUCGCAGAAGGACAUGAGGAUCACCCAUGUAUUGCAGCCUGCAAUCAGGCUGCU”: the “apparent Kd” value by setting is: under setting [3], 0.0416 µM; under setting [4], 0.175 µM.
On to “AGUUAAUAUCGAGGAUAUCCUCAUAUACAUGAGGAUCACCCAUGUAAACAUGGAGAAGGCGAUAUUAACAGCAUGUUACAUGCA”, for which the “apparent Kd” value is, setting by setting: under setting [1], 0.377 µM; under setting [2], 0.0219 µM.
Consider “AAAAAGCGAGGAUAUACGAGUCAAAGAAAAGACAAGGAGAAACAUGAGGAUCACCCAUGUAGAAGGCGCAAAAA”, for which the “apparent Kd” value came to 0.0205 µM under setting [3] and 0.0233 µM under setting [4].
On the same counts, the results for “UCGCUGCGAGGAUAUACGUUUGCGCGUUUUCGUUUGCGCGUACAUGAGGAUCACCCAUGUAGAAGGCGCGCUGC” are 0.0154 µM and 0.0155 µM.
In the case of “ACAAAUUAGUGAGGAUAUGCUAAAUUUAUAACAGCAGAAGGCACAAACCUCAAGACAUGAGGAUCACCCAUGUGGAAUAUAGAU”, the “apparent Kd” value came to 0.068 µM under setting [3] and 0.139 µM under setting [4].
As for “UCCUUGGUACAGAAGGACCGAGCUCCGUAGCAGGUAGGAUAUGUACAUGAGGAUCACCCAUGUCAGCGGUAAUUGCCAGUAUAC”, the “apparent Kd” value by setting is: under setting [3], 0.0546 µM; under setting [4], 0.0277 µM.
For the sequence “AUCAGCUCGUCAGGAUAUACAUGAUAGAUCGAUUAAUUAAUUAAUUUAACAUGAGGAUCACCCAUGUAGAAGGGACGAGCUGAU”, the “apparent Kd” value by setting is: under setting [3], 0.0685 µM; under setting [4], 0.0674 µM.
On the same counts, the results for “AUCAUGUAAGGAUAUCUUAUAUGGAUCGAAAGAUCAAGUUAAGAGAAGGUACAUGAGGAUCACCCAUGUAUAAC” are 0.0212 µM and 0.0272 µM.
As for “UUAUACAUGAGGAUCUCCCAUGACAUGAGGAUCACCCAUGUGCAGGAUAUACGUGAUAUAAUAUAGUAGAAGGGCAGACUAUAU”, the “apparent Kd” value turned out to be 0.119 µM under setting [3] and 0.13 µM under setting [4].
Consider “AUAAUGUGAGGAUAUCAGUCGUACAGCUUCGGCUGUACGACUGAGAAGGCACAUGAGGAUCACCCAUGUGGUCA”, for which the “apparent Kd” value under setting [3] is 0.499 µM and the “apparent Kd” value under setting [4] came out at 0.0842 µM.
On the same counts, the results for “ACAAGAUCAGGAUAUACAUGAGGAUCACCCAUGUUUAUCAAAAAAGGGCUUUCUUAAUGUAGAAGGGAUCUUGU” are 0.0845 µM and 0.0641 µM.
In the case of “GGCGAACAGGCUAACAUGAGGAUCACCCAUGUGGACUCAUGGUAGGAUAUCGGGAAGGAGGAAACCGAGAAGGGCCGGUGAGCC”, the “apparent Kd” value under setting [1] was found to be 0.061 µM and the “apparent Kd” value under setting [2] amounted to 0.0341 µM.
Consider “GGUGCCAUGUAGAAGGCAGAUCUGAUUCAGAUCUGAGGAUAUACAUGAGGAUCACCCAUGUAAAGGCACCGCCCGAGAGUGCAA”, for which the “apparent Kd” value under setting [3] is 0.00746 µM and the “apparent Kd” value under setting [4] worked out at 0.0176 µM.
On the same counts, the results for “UGGAACGUGUCAGGAUAUACAUGAGGAUCACCCAUGUAUAGGAAAUAGGCAGGGUCUCUUGCAUAGUAGAAGGGACGCGAUUGC” are 0.00658 µM and 0.00775 µM.
On to “UUAUUAAAUGUAGGAUAUGCAUAUUAUUAUUAUGCAGAAGGACAUGAGGAUCACCCAUGUAUAUUAUUAUUAUUUAUUAUUUAU”, for which the “apparent Kd” value is, setting by setting: under setting [3], 0.0457 µM; under setting [4], 0.0617 µM.
On the same counts, the results for “CGAAGCCAAGGAUAUACAUGAGGAUCACCCAUGUGUUCCAGGCAAGCACAGCAGCGACGUAGAAGGUGGCUUCA” are 0.0176 µM and 0.0417 µM.
On the same counts, the results for “UCAGGUCGGGAAGGAUAUCGGCCGCGAAGAGCUCGAGAAGGUCCCGACAUGAGGAUCACCCAUGUUGAAGGGUCCUAACGUGCC” are 0.158 µM and 0.0934 µM.
As for “CGCGAUGCGGUUGGCCCUGGGCGAGAGGAUAUGGGCAGCGGGACAUGAGGAUCACCCAUGUUCUCUCAGAAGGCUCGAGCAGGC”, the “apparent Kd” value by setting is: under setting [1], 0.217 µM; under setting [2], 0.0347 µM.
As for “GGUGCAUAUGAGAAGGCGAUCAUGAAACAUGAUCGAGGAUAUCAUGUAAACAUGAGGAUCACCCAUGUAUGGGUAAAGUGCAUC”, the “apparent Kd” value reads like this: under setting [1], 0.444 µM; under setting [2], 0.0271 µM.
As for “CUCAGACAUGAGGAUCACCCAUGUGAGGAUAUGAUGCGAUCGUCGAAAGACGAUAGCAUCAGAAGGUACAAAUG”, the “apparent Kd” value reads like this: under setting [3], 0.0531 µM; under setting [4], 0.0405 µM.
On the same counts, the results for “CAUGAGGUAGGAUAUACGAUAAUAUAGGGUAGAUAUAUAACACAUGAGGAUCACCCAUGUAGAAGGACCAGUAG” are 0.0312 µM and 0.0572 µM.
On the same counts, the results for “AGCUGGAGAGGAUAUACGUAAGUGAAAAAAGUCUGAUAACUACAUGAGGAUCACCCAUGUAGAAGGCUCUGGCA” are 0.0193 µM and 0.0332 µM.
